Compound activity (PubChem)
SIAE primary: blocks human sialic acid acetylesterase. inhibition, % at 9.66 µM. hit rate 0.69% among 370,000. AID 1053197. SIAE FP-Rh probe binding, fluorescence polarization. Q9HAT2;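 active = inhibition above a cutoff: mean of compounds within the control limits plus 3 SD of those, cut at about 17% in these data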;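 also: 0% = plate median of compound wells and 100% = probe without SIAE protein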
Target sequence (Q9HAT2 whole entry, looked up): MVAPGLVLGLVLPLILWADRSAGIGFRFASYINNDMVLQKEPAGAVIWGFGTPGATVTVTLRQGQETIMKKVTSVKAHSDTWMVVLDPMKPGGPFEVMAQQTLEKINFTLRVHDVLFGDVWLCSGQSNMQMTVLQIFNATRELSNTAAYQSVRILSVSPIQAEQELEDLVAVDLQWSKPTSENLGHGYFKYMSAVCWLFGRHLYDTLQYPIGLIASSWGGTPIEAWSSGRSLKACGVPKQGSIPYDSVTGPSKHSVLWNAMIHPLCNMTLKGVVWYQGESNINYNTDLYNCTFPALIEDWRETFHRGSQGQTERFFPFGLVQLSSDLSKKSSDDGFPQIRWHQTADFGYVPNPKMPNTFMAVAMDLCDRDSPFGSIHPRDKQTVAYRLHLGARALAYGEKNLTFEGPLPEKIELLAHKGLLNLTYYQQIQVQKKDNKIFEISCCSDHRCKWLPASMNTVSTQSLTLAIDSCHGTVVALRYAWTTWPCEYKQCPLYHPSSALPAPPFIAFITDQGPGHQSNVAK
TCR CD3 inh: human TCR-CD3 binding inhibition; inhibition, % at 9.4 µM; hit rate 0.37% among 360,000; TAMRA-labeled TCR probe fluorescence, biochemical; in the data active = inhibition above about 19%;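 also: recombinant mutant TCR 2C K166C tagged with TAMRA read by polarization; 0% = receptor in buffer alone and 100% = receptor with positive control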
Tn6 DDE FP: inhibitors of Tn6 peptide binding to human fibrin DD(E). P02675. Fibrin DD(E) TRITC-Tn6 fluorescence polarization displacement. inhibition, % at 8.3 µM. hit rate 0.21% among 370,000;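 active = inhibition above a per-campaign cutoff: mean of compounds within control limits plus 3 SD, cut at about 15% in these data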;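 also: 0% = median of all compound wells on the plate and 100% = blocking peptide control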
DDE Tn7 FP inh: DD(E)-Tn7 binding inhibition, primary FP screen | FP displacement of FITC-Tn7 peptide from fibrin DD(E); 0% = median of compound wells per plate | P02675 | inhibition, % at 8.3 µM | hit rate 0.13% among 370,000 | AID 720508;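 active = inhibition above the mean of compounds falling within the control limits plus 3 SD of them, cut at about 14% in these data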;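 also: 0% = plate median of compound wells and 100% = 10 µM Aha-Tn7 peptide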
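Assay system: Human fibrin DD(E) protein | Medium: Tris buffer with calcium and detergent, pH 7.8 | Reagent: 0.1 µM fluorescent Tn7 | Compound dosing: Single point at 8.3 µM | Times: 10 min preincubation, 3 h with tracer, room temperature | Detection: Fluorescence polarization of the labelled Tn7 tracer | Controls: Aha-Tn7 high control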
HTRA1 inh: HTRA1 (human) protease inhibition | recombinant HTRA1, FP-rhodamine activity-based probe, fluorescence polarization | inhibition, % at 5.96 µM | hit rate 0.5% among 340,000; in the data active = inhibition above about 36%;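 also: 0% = enzyme with DMSO and 100% = wells lacking enzyme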
mABHD4 FP: inhibitors of mouse ABHD4; Q8VD66; purified mABHD4, FP-Rh probe fluorescence polarization; inhibition, % at 8.92 µM; hit rate 0.54% among 370,000;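 active = inhibition exceeding the mean over every tested compound plus 3 SD, cut at about 30% in these data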;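 also: 0% = plate median of compound wells and 100% = S159A mutant with DMSO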
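Assay system: wild-type mouse ABHD4 protein; compound: single nominal dose of 8.92 µM, 0.89% DMSO final; schedule: 45 min + 60 min at 25 °C; measured by: FP readout, ex 525 nm / em 598 nm; evaluation: % inhibition of FP-Rh probe binding versus controls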
mABHD4 conf: ABHD4 (mouse) inhibition, FP confirmation; shares compounds with mABHD4 FP; purified mABHD4, FP-Rh probe fluorescence polarization; inhibition, % at 8.92 µM; hit rate 55% among 1,800; AID 720658;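 active = mean inhibition across replicates above the hit cutoff set in the primary screen, cut at about 30% in these data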;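 also: 0% = wild-type ABHD4 with DMSO and 100% = catalytically dead S159A mutant with DMSO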
* = called active by the depositor; / = not tested or not shown. Hits are enriched below; roughly 1.8% of the tested compounds scored in any of these assays.

SMILES | SIAE primary | TCR CD3 inh | Tn6 DDE FP | DDE Tn7 FP inh | HTRA1 inh | mABHD4 FP | mABHD4 conf
CCC(C(=O)NCc1ccc(F)cc1)N(Cc1cccs1)C(=O)c1snc(C(N)=O)c1N (stereo not drawn) | -1.2 | 11.0 | 4.5 | 5.2 | -14.5 | -5.3 | /
O=C(NN=Cc1cccc(O)c1O)c1ccccc1 | 7.7 | 2.6 | -7.6 | 6.1 | / | 38.7* | 6.7
Cc1cc(C)c(OCC(=O)NCC(C)(C)N2CCOCC2)c(C)c1 | -2.0 | 0.5 | 7.5 | 7.3 | 1.2 | 7.5 | /
Cc1ccc(S(=O)(=O)NCC(=O)N(CC2CCCO2)C(C(=O)NCC2CCCO2)C(C)C)cc1 (stereo not drawn) | 3.6 | -2.5 | 2.5 | 3.8 | -48.0 | 1.6 | /
Cc1ccccc1NC(=O)CSc1nnc(C)c2ccccc12 | -3.6 | -0.9 | -0.4 | -2.4 | 5.8 | 6.1 | /
O=C(NNC(=O)c1cc(O)c(O)c(O)c1)NC1CCCCC1 | -2.9 | 3.5 | -0.5 | -0.1 | 23.9 | 30.6* | 16.2
COc1ccc(N(C)S(=O)(=O)c2cccc(C(=O)OC(C(=O)Nc3cc(C)cc(C)c3)c3ccccc3)c2)cc1 (stereo not drawn) | -57.5 | -0.3 | 2.7 | -10.7 | -39.0 | -56.8 | /
CCCOc1cccc(OCC(=O)Nc2nc3ccccc3[nH]2)c1 | -3.2 | -3.7 | 3.4 | 3.1 | -6.2 | 31.2* | 26.4
COc1ccc(S(=O)(=O)NNC(=O)C(=O)NNc2ccccn2)cc1 | 2.5 | -4.3 | 6.0 | 2.9 | 2.2 | 31.0* | 26.4
N#C/C(C(N)=O)=c1/ccc2c(c1)N1C3=C(CCCC3)CC3CCCCC31N=2 (stereo not drawn) | 5.7 | 9.7 | -2.5 | -0.7 | / | 49.2* | 49.3*
COc1ccc(S[C@]2(C(=O)N(C)C)CC(=O)N(C(=O)C3CC3)[C@@H]2c2ccc(OC)cc2)cc1 | -1.9 | / | 1.4 | 1.2 | / | 34.0* | 32.3*
CN(C)S(=O)(=O)c1cccc(C(=O)NCC2(N3CCOCC3)CCCCC2)c1 | -4.6 | 1.2 | -1.6 | -1.6 | -3.5 | 3.1 | /
O=c1[nH]c(=S)[nH]c2nc(-c3ccccc3)cnc12 | 3.0 | -0.3 | 0.5 | -2.2 | 1.6 | 8.9 | /
Cc1oc2c(c(C)nn2-c2ccccc2)c(=O)c1Cl | -3.5 | 4.7 | -3.1 | -1.8 | / | 0.4 | /
O=C(O)c1cc(NN=Nc2cccc(S(=O)(=O)O)c2)cc([N+](=O)[O-])c1 | -9.5 | 6.9 | -4.3 | 2.3 | 2.7 | 38.8* | 35.5*
Oc1ccc(N=Cc2cc(Br)c(N3CCOCC3)o2)cc1 | 3.6 | 31.6* | 14.9 | 1.6 | 14.9 | 42.2* | 6.2
CCOC(=O)c1c(CSc2ccsc2)n(C)c2cc(Br)c(O)c(CN(C)C)c12 | 7.7 | 6.6 | 1.0 | 3.4 | -4.8 | 29.6* | 1.7
CCSC1=N/C(=C\c2ccc(-c3ccccc3[N+](=O)[O-])o2)C(=O)S1 | 11.1 | -3.0 | -3.3 | 7.5 | 14.4 | 37.1* | 16.1
COc1cc(C=C2C(=O)C=CC2=O)ccc1O | 9.2 | 16.5 | -4.5 | 5.3 | / | 37.4* | -0.3
Cc1ccc(C(=O)NC(Cc2ccccc2C(F)(F)F)C(=O)O)cc1 (stereo not drawn) | -3.0 | 3.4 | -2.0 | 2.1 | 1.9 | 1.9 | /
COCCNc1nc(NCc2ccccc2OC)c2sccc2n1 | -1.6 | -0.4 | -3.4 | 0.8 | / | -0.7 | /
Cc1oc2ccc(OC(=O)N3CCOCC3)cc2c1C(=O)OC(C)C | -0.4 | 5.4 | -4.1 | -2.8 | -3.0 | 58.9* | 54.4*
Nc1nc2c(s1)CCc1ccccc1-2 | 10.7 | 8.2 | 1.9 | 4.4 | -1.9 | 15.6 | /
Cc1ccc(CNc2ccc(N3CCOCC3)cc2)cc1 | 10.2 | 4.2 | 2.6 | 7.8 | 34.5 | 18.9 | /
Cc1nc2ccccc2c(=O)n1CCc1ccccc1 | 11.9 | 3.2 | 2.3 | -3.2 | 7.9 | 5.8 | /
COc1ccc(NC(=O)CN(C)C(=O)c2ccc(S(=O)(=O)Nc3ccccc3F)cc2)cc1 | -10.6 | 10.7 | 2.6 | -3.4 | -1.5 | -0.8 | /
